# Measured values published in ChEMBL document CHEMBL2157989, “Synthesis and biological evaluation of antibody conjugates of phosphate prodrugs of cytotoxic DNA alkylators for the targeted treatment of cancer” (J Med Chem, 2012).
# Experiments:
# [1] = Solubility of the compound in 5% DMA and 95% buffer at pH 7 at 1.5 mg sonicated for 45 mins followed by centrifugation for 45 mins by UV/Vis spectroscopy; format: physicochemical
# How it was run: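 For buffers with 5% or less DMA, a 50 mM stock of compound in DMA is diluted 20–100 times into pH 7.0 buffer. It is then sonicated for 45 min and centrifuged at 1400g for 45 min. Supernatant is quantified by UV/vis at 340 nm, with ε of 41500 (DC1–SR₂ compounds) or 34500 M⁻¹ cm⁻¹ (phosphate prodrugs).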
# [2] = Solubility in DMA at 1.5 mg sonicated for 45 mins followed by centrifugation for 45 mins by UV/Vis spectroscopy; format: physicochemical; conditions: 0.75 h
# How it was run: (§1)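 Solid compound (~1.5 mg) in the stated solvent was sonicated 45 min, then centrifuged at 1400g for 45 min. The supernatant concentration was read by UV/vis at 340 nm, using ε = 41500 M⁻¹ cm⁻¹ for the free phenols and 34500 M⁻¹ cm⁻¹ for the phosphate prodrugs (pH 7.0 values).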
# [3] = Solubility in hexane at 1.5 mg sonicated for 45 mins followed by centrifugation for 45 mins by UV/Vis spectroscopy; format: physicochemical; conditions: 0.75 h; how it was run: as §1
# [4] = Solubility in ethanol at 1.5 mg sonicated for 45 mins followed by centrifugation for 45 mins by UV/Vis spectroscopy; format: physicochemical; conditions: 0.75 h; how it was run: as §1
# [5] = Solubility in DMSO at 1.5 mg sonicated for 45 mins followed by centrifugation for 45 mins by UV/Vis spectroscopy; format: physicochemical; conditions: 0.75 h; how it was run: as §1
# COLO 205 = test: Cytotoxicity against human COLO205 cells assessed as cell survival after 72 hrs by clonogenic assay; format: functional, cell-based; conditions: COLO 205, 72 h
# How it was run: (§2)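 Cells were kept in RPMI 1640 with 10% heat-inactivated FBS at 37 °C and 6% CO₂. They were plated at 1000–5000 cells/well and exposed to 0–3 nM test agent for 72 h. Medium was then replaced and colonies grew for 7–10 days in total after plating. Colonies were fixed and stained with 0.2% crystal violet in 10% formalin/PBS, then counted. Surviving fraction = colonies in treated wells / colonies in control wells; IC₅₀ was taken from this.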
# [6] = Solubility in dichloromethane at 1.5 mg sonicated for 45 mins followed by centrifugation for 45 mins by UV/Vis spectroscopy; format: physicochemical; conditions: 0.75 h
# Ramos = test: Cytotoxicity against human Ramos cells assessed as cell survival after 72 hrs by clonogenic assay; format: functional, cell-based; how it was run: as §2
# [7] = Solubility in acetone at 1.5 mg sonicated for 45 mins followed by centrifugation for 45 mins by UV/Vis spectroscopy; format: physicochemical; conditions: 0.75 h
# [8] = Solubility in THF at 1.5 mg sonicated for 45 mins followed by centrifugation for 45 mins by UV/Vis spectroscopy; format: physicochemical; conditions: 0.75 h
# [9] = Solubility of the compound in 10% DMA and 90% buffer at pH 7 at 1.5 mg sonicated for 45 mins followed by centrifugation for 45 mins by UV/Vis spectroscopy; format: physicochemical
# How it was run: (§3)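 About 1.5 mg of compound is sonicated for 45 min in pH 7.0 buffer containing 10% or 20% DMA, then centrifuged at 1400g for 45 min. Supernatant concentration is read by UV/vis at 340 nm. ε at pH 7.0 is 41500 M⁻¹ cm⁻¹ for DC1–SR₂ compounds and 34500 M⁻¹ cm⁻¹ for phosphate prodrugs.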
# [10] = Solubility in water at 1.5 mg sonicated for 45 mins followed by centrifugation for 45 mins by UV/Vis spectroscopy; format: physicochemical; conditions: 0.75 h; how it was run: as §1
# [11] = Cytotoxicity against human NAMALWA cells assessed as cell survival after 72 hrs by clonogenic assay; format: functional, cell-based; conditions: NAMALVA; how it was run: as §2
# [12] = Solubility in toluene at 1.5 mg sonicated for 45 mins followed by centrifugation for 45 mins by UV/Vis spectroscopy; format: physicochemical; conditions: 0.75 h; how it was run: as §1
# [13] = Solubility of the compound in 20% DMA and 80% buffer at pH 7 at 1.5 mg sonicated for 45 mins followed by centrifugation for 45 mins by UV/Vis spectroscopy; format: physicochemical; how it was run: as §3
# [14] = Solubility in ethyl acetate at 1.5 mg sonicated for 45 mins followed by centrifugation for 45 mins by UV/Vis spectroscopy; format: physicochemical; conditions: 0.75 h; how it was run: as §1
# HL-60 = test: Cytotoxicity against human HL60 cells assessed as cell survival after 72 hrs by clonogenic assay; format: functional, cell-based; conditions: HL-60, 72 h; how it was run: as §2
# [15] = Solubility of the compound in 100% buffer at pH 7 at 1.5 mg sonicated for 45 mins followed by centrifugation for 45 mins by UV/Vis spectroscopy; format: physicochemical
# [16] = Solubility in chloroform at 1.5 mg sonicated for 45 mins followed by centrifugation for 45 mins by UV/Vis spectroscopy; format: physicochemical; conditions: 0.75 h; how it was run: as §1
# [17] = Solubility in methanol at 1.5 mg sonicated for 45 mins followed by centrifugation for 45 mins by UV/Vis spectroscopy; format: physicochemical; conditions: 0.75 h; how it was run: as §1
# [18] = Solubility in dioxane at 1.5 mg sonicated for 45 mins followed by centrifugation for 45 mins by UV/Vis spectroscopy; format: physicochemical; conditions: 0.75 h
# [19] = Solubility in DMF at 1.5 mg sonicated for 45 mins followed by centrifugation for 45 mins by UV/Vis spectroscopy; format: physicochemical; conditions: 0.75 h; how it was run: as §1
Compound,solubility at 0.75 h [1] [µM],solubility [2],solubility [3],solubility [4],solubility [5],IC50 (COLO 205) [nM],solubility [6],IC50 (Ramos) [nM],solubility [7],solubility [8],solubility at 0.75 h [9] [µM],solubility [10],IC50 [11] [nM],solubility [12],solubility at 0.75 h [13] [µM],solubility [14],IC50 (HL-60) [nM],solubility at 0.75 h [15] [µM],solubility [16],solubility [17],other results
CSSCCC(=O)Nc1ccc2[nH]c(C(=O)Nc3ccc4[nH]c(C(=O)N5C[C@@H](CCl)c6c5cc(O)c5ccccc65)cc4c3)cc2c1,< 1,soluble,Insoluble,Insoluble,soluble,0.25,Insoluble,0.022,soluble,soluble,1,Insoluble,0.01,Insoluble,3,Insoluble,0.032,< 0.1,Insoluble,Insoluble,solubility [18]: soluble; solubility [19]: soluble
CSSC(C)(C)CCC(=O)Nc1ccc2[nH]c(C(=O)Nc3ccc4[nH]c(C(=O)N5C[C@@H](CCl)c6c5cc(O)c5ccccc65)cc4c3)cc2c1,< 1,soluble,Insoluble,Insoluble,soluble,0.22,Insoluble,0.018,soluble,soluble,1,Insoluble,0.021,Insoluble,3,Insoluble,0.025,< 0.1,Insoluble,Insoluble,solubility [18]: soluble; solubility [19]: soluble
